According to ChEMBL document CHEMBL2346644, “Anti-HBV active constituents from Piper longum” (Bioorg Med Chem Lett, 2013):

Columns and labels:
Hepatitis B virus [1] = test: Antiviral activity against Hepatitis B virus-infected human HepG2(2.2.15) cells assessed as inhibition of HBsAg secretion; assay type: functional, organism-based
Method in brief: (§1)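 Secretion of HBsAg and HBeAg by the HBV-producing Hep G2.2.15 line was measured after compound treatment. IC50 is the concentration giving 50% inhibition of antigen secretion. Lamivudine (3TC) served as the positive control. Values are the mean of two independent experiments.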

Hepatitis B virus [2] = test: Antiviral activity against Hepatitis B virus-infected human HepG2(2.2.15) cells assessed as inhibition of HBeAg secretion; assay type: functional, organism-based; method in brief: as §1
[3] = Cytotoxicity against human HepG2(2.2.15) cells; assay type: cell-based
Method in brief: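 The CC50, the concentration causing 50% cytotoxicity, was determined in Hep G2.2.15 cells. Values are the mean of two independent experiments.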

[4] = Selectivity index, ratio of CC50 for human HepG2(2.2.15) cells to IC50 for Hepatitis B virus-infected human HepG2(2.2.15) cells assessed as inhibition of HBsAg secretion; assay type: functional
Method in brief: (§2)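 SI was calculated as CC50/IC50 from Hep G2.2.15 cytotoxicity and from inhibition of HBeAg or HBsAg secretion. The underlying values are means of two independent experiments.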

[5] = Selectivity index, ratio of CC50 for human HepG2(2.2.15) cells to IC50 for Hepatitis B virus-infected human HepG2(2.2.15) cells assessed as inhibition of HBeAg secretion; assay type: functional; method in brief: as §2

With `CC(C)CNC(=O)/C=C/C=C/c1ccc2c(c1)OCO2` [PIPERLONGUMININE] the IC50 (Hepatitis B virus [1]) was greater than 4.51 mM, the IC50 (Hepatitis B virus [2]) was greater than 4.51 mM and the CC50 [3] was 0.32 mM.
For `Nc1ccn([C@@H]2CS[C@H](CO)O2)c(=O)n1` [LAMIVUDINE], the IC50 (Hepatitis B virus [1]) was 28.8 mM, the IC50 (Hepatitis B virus [2]) was 30.3 mM and the “Ratio CC50/IC50” value [4] was 1.1. The “Ratio CC50/IC50” value [5] was 1.
With `O=C(/C=C/CCCC[C@H](O)[C@H](O)c1ccc2c(c1)OCO2)N1CCCCC1` (relative stereo) the IC50 (Hepatitis B virus [1]) was 0.13 mM, the IC50 (Hepatitis B virus [2]) was 0.16 mM and the “Ratio CC50/IC50” value [4] was 2.5. The CC50 [3] was 0.32 mM and the “Ratio CC50/IC50” value [5] was 2.
In the case of `COc1cc(CC/C=C/C(=O)N2CCCCC2)ccc1O`, the IC50 (Hepatitis B virus [1]) is reported as 2.7 mM, the IC50 (Hepatitis B virus [2]) is reported as greater than 2.7 mM and the CC50 [3] is reported as greater than 2.7 mM.
For `CC(C)CNC(=O)/C=C/C=C/CCCCCC/C=C/c1ccc2c(c1)OCO2` [GUINEENSINE], the IC50 (Hepatitis B virus [1]) was less than 0.05 mM, the IC50 (Hepatitis B virus [2]) was less than 0.05 mM and the “Ratio CC50/IC50” value [4] was greater than 3. For the same compound, the CC50 [3] was 0.15 mM and the “Ratio CC50/IC50” value [5] was greater than 3.
In the case of `O=C1C=CCCN1` [5,6-DIHYDRO-2(1H)-PYRIDINONE], the IC50 (Hepatitis B virus [1]) is reported as greater than 14 mM, the IC50 (Hepatitis B virus [2]) is reported as greater than 14 mM and the CC50 [3] is reported as 9.9 mM.
For `CC(CC(=O)O)(CC(=O)O)OC[C@H]1O[C@@H](OC/C=C/c2ccccc2)[C@H](O)[C@@H](O)[C@@H]1O` [LONGUMOSIDE B], the IC50 (Hepatitis B virus [1]) was greater than 3.75 mM, the IC50 (Hepatitis B virus [2]) was greater than 3.75 mM and the CC50 [3] was greater than 3.75 mM.
In the case of `O=C(/C=C/C=C/c1ccc2c(c1)OCO2)N1CCCCC1` [PIPERINE], the IC50 (Hepatitis B virus [1]) is reported as 0.15 mM, the IC50 (Hepatitis B virus [2]) is reported as 0.14 mM and the “Ratio CC50/IC50” value [4] is reported as 15.7. The CC50 [3] was 2.35 mM and the “Ratio CC50/IC50” value [5] was 16.8.
`O=C1NCC[C@H](O)[C@H]1O` gave an IC50 (Hepatitis B virus [1]) greater than 1.22 mM, an IC50 (Hepatitis B virus [2]) greater than 1.22 mM and a CC50 [3] greater than 1.22 mM.
With `CCCCCCCCCCCCCCC/C=C/C=C/C(=O)NCC(C)C` the IC50 (Hepatitis B virus [1]) was 0.58 mM, the IC50 (Hepatitis B virus [2]) was 1.07 mM and the “Ratio CC50/IC50” value [4] was 2.7. The CC50 [3] was 1.58 mM and the “Ratio CC50/IC50” value [5] was 1.5.
In the case of `O=C(/C=C/CCCC[C@@H](O)[C@H](O)c1ccc2c(c1)OCO2)N1CCCCC1` (relative stereo), the IC50 (Hepatitis B virus [1]) is reported as 0.11 mM, the IC50 (Hepatitis B virus [2]) is reported as 0.11 mM and the “Ratio CC50/IC50” value [4] is reported as 1.9. The CC50 [3] was 0.21 mM and the “Ratio CC50/IC50” value [5] was 1.9.
